CXCR6 block = blocks human CXCR6 beta-arrestin recruitment; CHO-K1 PathHunter CXCR6 beta-arrestin, luminescence; inhibition, % at 20 µM; hit rate 0.36% among 360,000; O00574; in the data active means inhibition above about 34%, passing the limit was not always enough;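 further: antagonist mode with CXCL16 agonist at 10 nM final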
EBI2 antag = blocks human EBI2 receptor beta-arrestin signaling | P32249 | EBI2 beta-arrestin recruitment, luminescence, 7a,25-OHC stimulated | inhibition, % at 5 µM | hit rate 0.81% among 360,000; in the data active means inhibition above about 38%;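 further: enzyme fragment complementation signal reports receptor beta-arrestin coupling in cells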
APJ antag = antagonists of human APJ apelin receptor; inhibition, % at 20 µM; AID 2521; CHO-K1 APJ beta-arrestin complementation, luminescence; P35414; hit rate 0.32% among 330,000;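 active means inhibition above about 40% at 20 µM, limit read from the data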;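 further: cells challenged with 10 nM apelin-13 agonist together with compound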
HTR2A ag = mouse HTR2A agonism via beta-arrestin recruitment | P35363 | CHO-K1 mHTR2A beta-arrestin complementation, luminescence; percent of 30 µM serotonin response | activation, % at 7.6 µM | hit rate 0.66% among 360,000 | AID 624169;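 active means activation above a run cutoff, the mean activation of all tested compounds plus 3 SD, cut at about 14% in these data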
CCR6 antagonist = blocks CCL20-driven beta-arrestin recruitment at human CCR6; inhibition, % at 20 µM; AID 493098; CHO-K1 CCR6 PathHunter beta-arrestin, luminescence, CCL20-stimulated; hit rate 0.49% among 340,000;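 active means compounds whose inhibition of the agonist-driven luminescence signal at 20 µM reaches about 50%, limit read from the data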;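 further: cells stimulated with CCL20 at 14 nM final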
Target sequence (P51684 whole entry, looked up): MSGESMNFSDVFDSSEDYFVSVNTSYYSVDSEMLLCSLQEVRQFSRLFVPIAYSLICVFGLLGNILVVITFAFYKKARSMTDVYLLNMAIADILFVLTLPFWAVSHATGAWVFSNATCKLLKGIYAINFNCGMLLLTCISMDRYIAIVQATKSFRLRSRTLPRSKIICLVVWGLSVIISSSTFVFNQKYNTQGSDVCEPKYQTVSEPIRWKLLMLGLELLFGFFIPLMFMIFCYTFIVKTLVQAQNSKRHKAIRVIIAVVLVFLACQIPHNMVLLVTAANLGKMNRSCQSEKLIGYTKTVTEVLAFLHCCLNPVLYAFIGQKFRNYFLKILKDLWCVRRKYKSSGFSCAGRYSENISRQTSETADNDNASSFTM
APJ agonist = agonists of human APJ apelin receptor. P35414. CHO-K1 APJ PathHunter beta-arrestin, luminescence; 0% DMSO wells, 100% apelin. activation, % at 20 µM. hit rate 0.11% among 330,000;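 active means activation more than six SD over the plate average, tested at 20 µM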
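Material: CHO-K1 APJ beta-arrestin complementation cell line; Input: cell density 1000 per well; Incubation: compound stimulation 90 min at 25 °C, detection 60 min; Signal: luminescence from split beta-galactosidase complementation, Galacton Star/Emerald II substrate; Controls: DMSO-only wells as negative, 10 nM Apelin-13 as positive control.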
A number is an active result. Compounds with a hit are over-represented: about 2.1% of the library has one in this group of screens.

COc1ccc(C(C(=O)NC2CCCC2)N(C(=O)c2csnn2)C2CCCC2)cc1 (stereo unspecified) was read as CXCR6 block inactive, EBI2 antag inactive, APJ antag inactive, HTR2A ag inactive, CCR6 antagonist inactive and APJ agonist inactive.
For Cc1cc(C(=O)Nc2cccnc2)on1 the results were CXCR6 block inactive, EBI2 antag inactive, APJ antag inactive, HTR2A ag 15, CCR6 antagonist inactive and APJ agonist inactive.
`Cc1ccc(SCCC(=O)N2CCC(C)CC2)cc1` gave CXCR6 block inactive, EBI2 antag inactive, APJ antag inactive, HTR2A ag inactive, CCR6 antagonist inactive and APJ agonist inactive.
`Cc1nn(-c2ccc(Cl)cc2)c(=O)c2ccccc12` gave CXCR6 block inactive, EBI2 antag inactive, APJ antag inactive, HTR2A ag inactive, CCR6 antagonist inactive and APJ agonist inactive.
CCN(CC)CCCN1C(=O)C(O)=C(C(=O)c2ccco2)C1c1ccc(OC(C)C)cc1 (stereo unspecified) was read as CXCR6 block inactive, EBI2 antag inactive, APJ antag inactive, HTR2A ag inactive, CCR6 antagonist 93 and APJ agonist inactive.
For COc1cc2ccccc2cc1C(=O)Nc1ccc(Br)cn1 the results were CXCR6 block inactive, EBI2 antag 47.5, APJ antag inactive, HTR2A ag inactive, CCR6 antagonist inactive and APJ agonist inactive.
Screening COc1cc(/C=C2/C(=O)N(c3ccc(Br)cc3)N=C2C)cc([N+](=O)[O-])c1O returned APJ antag 48.2 and APJ agonist inactive.
For CC(C)C[C@H]1CN([C@@H](Cc2ccccc2)CN2CCC[C@@H]2CN2C(=O)C(=O)NC[C@@H]2Cc2ccc(O)cc2)C(=O)C(=O)N1CC1CCCCCC1 the results were CXCR6 block inactive, EBI2 antag inactive and HTR2A ag inactive.
CC(C)C[C@@H](CN1CCC[C@@H]1CN1C(=S)NC[C@@H]1Cc1ccccc1)N1C[C@H](Cc2ccc(O)cc2)N(CC2CCCCC2)C1=S was read as CXCR6 block inactive, EBI2 antag inactive and HTR2A ag inactive.
Screening CCOC(=O)c1ccc(NC(=O)c2ccc(C)c(S(=O)(=O)N3CCOCC3)c2)cc1 returned CXCR6 block inactive, EBI2 antag inactive, APJ antag inactive, HTR2A ag inactive, CCR6 antagonist inactive and APJ agonist inactive.
`C=C(CN(C)C)C(=O)c1cc(C)ccc1C` gave CXCR6 block 96.4, EBI2 antag inactive, HTR2A ag inactive and CCR6 antagonist 108.1.
For Cn1cc(C2=C(c3ccc(Cl)cc3Cl)C(=O)NC2=O)c2ccccc21 the results were CXCR6 block inactive, EBI2 antag 49.5, APJ antag inactive, HTR2A ag inactive, CCR6 antagonist inactive and APJ agonist inactive.
Screening CC(C)(C=O)C1=CC(=O)c2ccccc2C1=O returned CXCR6 block 99.9, EBI2 antag inactive, HTR2A ag inactive and CCR6 antagonist 103.3.
Screening O=C(Nc1ccc2ncccc2c1)c1ccccc1 returned CXCR6 block inactive, EBI2 antag inactive, APJ antag inactive, HTR2A ag inactive, CCR6 antagonist inactive and APJ agonist inactive.
Screening O=C1C(Nc2ccccc2)=C/C(=N/S(=O)(=O)c2cccs2)c2ccccc21 returned CXCR6 block 42, EBI2 antag inactive, HTR2A ag inactive and CCR6 antagonist 64.
COc1cc(OC)c(C(=O)CCC(=O)O)cc1OC was read as CXCR6 block inactive, EBI2 antag inactive, APJ antag inactive, HTR2A ag inactive, CCR6 antagonist inactive and APJ agonist inactive.
For CCOc1ccc(N2CC(C(=O)Nc3cccc(S(=O)(=O)N4CCCCC4)c3)CC2=O)cc1 (stereo unspecified) the results were CXCR6 block inactive, EBI2 antag inactive, APJ antag inactive, HTR2A ag inactive, CCR6 antagonist inactive and APJ agonist inactive.
Cc1nc(N2CCN(c3ccccc3F)CC2)[nH]c(=O)c1C was read as CXCR6 block inactive, EBI2 antag inactive, APJ antag inactive, HTR2A ag inactive, CCR6 antagonist inactive and APJ agonist inactive.
For CCOC(=O)c1c(NC(=O)C(NCCN(C)C)c2ccccc2)sc2c1CCCC2 (stereo unspecified) the results were CXCR6 block inactive, EBI2 antag inactive, APJ antag inactive, HTR2A ag inactive, CCR6 antagonist 53.6 and APJ agonist inactive.
`C/C(CC(=O)c1ccccc1)=N\NC(=O)CC#N` gave CXCR6 block inactive, EBI2 antag inactive, APJ antag inactive, HTR2A ag inactive, CCR6 antagonist inactive and APJ agonist inactive.
`CCCC(=O)N(C1CC(C)C(C#N)(C#N)C1(C#N)C#N)N(C)C` (stereo unspecified) gave CXCR6 block 80.8, EBI2 antag inactive, APJ antag inactive, HTR2A ag inactive, CCR6 antagonist 93.9 and APJ agonist inactive.
`O=C(c1ccc(Cl)cc1)N1CCCC(C(=O)N2CCCCC2)C1` (stereo unspecified) gave CXCR6 block inactive, EBI2 antag inactive, APJ antag inactive, HTR2A ag inactive, CCR6 antagonist inactive and APJ agonist inactive.
Cc1ccc(/C=C/C(=O)NCCc2ccccc2)o1 was read as CXCR6 block inactive, EBI2 antag inactive, APJ antag inactive, HTR2A ag inactive, CCR6 antagonist 83 and APJ agonist inactive.
CCOC(=O)/C(=C\c1cccnc1)C(=O)c1cc(C(C)=O)c(Nc2ccccc2)s1 was read as CXCR6 block 93, EBI2 antag 81, APJ antag 69, HTR2A ag inactive, CCR6 antagonist 100 and APJ agonist inactive.
`Cc1cccc(NC2=C/C(=N/S(=O)(=O)c3cccs3)c3ccccc3C2=O)c1` gave CXCR6 block inactive, EBI2 antag inactive, HTR2A ag inactive and CCR6 antagonist 53.
For COc1ccc(/C=C/C(=O)Oc2ccc(C=O)cc2OC)cc1 the results were CXCR6 block inactive, EBI2 antag inactive, APJ antag inactive, HTR2A ag inactive, CCR6 antagonist inactive and APJ agonist inactive.
`CCCn1c2ccccc2c2nnc(SCC(=O)Nc3cc(C)on3)nc21` gave CXCR6 block inactive, EBI2 antag inactive, APJ antag inactive, HTR2A ag inactive, CCR6 antagonist inactive and APJ agonist inactive.
`O=C(/C=C/c1cccnc1)c1ccc(NC(=O)c2cccc(Br)c2)cc1` gave CXCR6 block inactive, EBI2 antag inactive, APJ antag inactive, HTR2A ag inactive, CCR6 antagonist inactive and APJ agonist inactive.
`C/C(=C1/C(=O)N(c2ccc([N+](=O)[O-])cc2)N=C1c1ccccc1)N(C)C` gave APJ antag 49 and APJ agonist inactive.
COc1cc(C[C@@H]2C(=O)OC[C@H]2Cc2ccc(OC)c(OC)c2)ccc1O was read as CXCR6 block inactive, EBI2 antag inactive, APJ antag inactive, HTR2A ag 16, CCR6 antagonist inactive and APJ agonist inactive.

Source: PubChem (several laboratories)
